# Source: PubChem BioAssay
# Shown are actives, neighbours in structure and some others; about 3.1% of the full set was active somewhere.
# GPR7 antagonist: antagonists of human GPR7 (neuropeptides B/W receptor 1). P48145. GPR7-expressing cells, fluorescence antagonist assay. inhibition, % at 4.4 µM. actives 1.1% (n = 290,000). AID 1861; in the data active means inhibition above about 16%, passing the limit was not always enough;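 further: cells stimulated with the agonist NPW; 0% = agonist with vehicle and 100% = vehicle without agonist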
# Target sequence (P48145 whole entry, looked up): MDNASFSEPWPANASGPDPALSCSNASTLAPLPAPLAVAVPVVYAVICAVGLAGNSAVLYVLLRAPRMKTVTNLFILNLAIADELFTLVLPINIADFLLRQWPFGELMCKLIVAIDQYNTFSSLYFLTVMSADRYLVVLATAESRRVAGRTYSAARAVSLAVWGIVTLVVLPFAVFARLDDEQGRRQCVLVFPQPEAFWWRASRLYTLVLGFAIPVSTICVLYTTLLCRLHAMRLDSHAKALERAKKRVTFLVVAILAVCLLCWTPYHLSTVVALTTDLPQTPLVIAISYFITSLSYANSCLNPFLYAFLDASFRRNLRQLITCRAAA
# OX1R antag-1: human HCRTR1 antagonism; AID 434989; O43613; CHO/OX1R cells, Fluo-8 calcium fluorescence, orexin A; actives 0.43% (n = 330,000); inhibition, % at 5 µM;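 active means inhibition above its plate's threshold, mean inhibition of all tested compounds on the plate plus 3 SD, cut at about 37% in these data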;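 further: 0% = orexin A challenge wells and 100% = SB-334867-A antagonist wells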
# GalR3 antag: human GalR3 antagonism; HEK293 GalR3-CNG cAMP membrane potential fluorescence; galR3 body fused to GalR1 C-terminus; O60755; actives 0.44% (n = 360,000); inhibition, % at 3 µM;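 active means inhibition above the screen-wide average plus 3 SD, cut at about 13% in these data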;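 further: forskolin and galanin both at EC90 stimulate the cells; cAMP rise reported by CNG channel membrane potential dye signal; 0% = forskolin plus galanin with DMSO and 100% = forskolin alone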
# Target sequence (O60755 1-299 limits assumed): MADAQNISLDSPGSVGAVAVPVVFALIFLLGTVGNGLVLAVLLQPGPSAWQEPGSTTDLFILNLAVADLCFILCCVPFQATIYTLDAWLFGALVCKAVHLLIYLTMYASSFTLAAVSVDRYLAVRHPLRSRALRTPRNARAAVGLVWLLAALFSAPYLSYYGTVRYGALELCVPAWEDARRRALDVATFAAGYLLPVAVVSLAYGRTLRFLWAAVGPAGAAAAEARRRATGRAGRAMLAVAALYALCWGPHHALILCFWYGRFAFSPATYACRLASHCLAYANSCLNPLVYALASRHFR
# CHO parental Ca: counter-screen: ATP calcium response change in parental CHO cells; parental CHO-K1, ATP-induced calcium, Fluo-8 fluorescence; inhibition, % at 5.6 µM; actives 0.63% (n = 330,000); AID 463079;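 active means inhibition above that plate's mean sample inhibition plus 3 SD, cut at about 26% in these data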;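 further: 0% = ATP-challenged DMSO wells and 100% = DMSO wells without ATP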
#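 Material: Parental CHO cells | Reagent: ATP | Compound dosing: Single nominal dose of 5.6 µM per compound | Detection: Intracellular calcium via Fluo-8 no-wash fluorescent dye | Read-out: % inhibition of ATP-induced calcium mobilization | Benchmarks: Low control ATP plus DMSO, high control DMSO only | Replicates: Singlicate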
# OX1R antag-2: blocks the human orexin 1 receptor | inhibition, % at 6.6 µM | actives 1.8% (n = 330,000) | AID 485270 | O43613 | OX1R-expressing cells, FRET antagonist read-out; in the data active means inhibition mostly above about 38%, no sharp cut-off; inactive means mostly below about 40%;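 further: 0% = agonist challenge alone and 100% = reference antagonist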
# OX1R HTRF conf: confirmation of human orexin 1 receptor antagonists, HTRF format | shares compounds with OX1R antag-2 | OX1R-expressing cells, HTRF antagonist assay | AID 492964 | actives 49% (n = 1,800) | inhibition, % at 6.6 µM; in the data active means inhibition above about 55%;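 further: CHO cells expressing OX1R stimulated with orexin A at about EC80; 0% = agonist challenge alone and 100% = reference antagonist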
# CHO-K1 HTRF cnt: counter-screen: parental CHO-K1 HTRF response | shares compounds with OX1R antag-2 | parental CHO-K1 cells, HTRF counterscreen | inhibition, % at 6.6 µM | actives 48% (n = 1,800) | AID 493232; in the data active means inhibition above about 17%;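 further: 0% = agonist challenge with vehicle and 100% = vehicle alone without agonist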
# The depositor's hits bear a star; nt = not tested or not shown.
SMILES,GPR7 antagonist,OX1R antag-1,GalR3 antag,CHO parental Ca,OX1R antag-2,OX1R HTRF conf,CHO-K1 HTRF cnt
Cc1nc(-c2cccc(NC(=O)c3cccs3)c2)cs1,-9,-22,-4,-33,45,nt,nt
COc1ccc(-c2noc(C3CCCN(S(=O)(=O)c4ccc(C)c(Cl)c4)C3)n2)cc1OC (configuration not stated),-2,-5,-5,-17,3,nt,nt
O=c1c2ccccc2nc2ccc(N3CCOCC3)nn12,7,-11,-3,-4,94*,31,37*
O=C(CNC(=O)c1ccccc1)N/N=C/c1ccc([N+](=O)[O-])o1,-8,-5,-6,-12,98*,50,75*
O=C1C=C(c2cccc3c2oc2ccccc23)CCC1,nt,-30,-4,-25,81*,60*,12
CC(=O)c1ccc(NC2=C(N3CCOCC3)C(=O)c3ccccc3C2=O)cc1,-7,-11,-6,-11,22,nt,nt
CN1CCN(Cc2c(O)ccc3cc(-c4ccccn4)c(=O)oc23)CC1,-3,-16,-2,-22,81*,49,33*
COC(=O)C1CCN(C2=C(NS(=O)(=O)c3ccc(Cl)cc3)C(=O)c3ccccc3C2=O)CC1,12,-27,1,-8,98*,46,59*
CC(C)N(C(=O)Nc1ccc2nsnc2c1)C(C)C,-18,-15,-7,-15,143*,31,31*
Cc1ccccc1NC(=O)CCNS(=O)(=O)c1cccc2nsnc12,-14,-14,-6,-3,78*,25,38*
COC(=O)CCC(=O)OC1(C)C(=O)C=C2C=C(C3CC3)N(CC3CC3)C=C2C1=O (configuration not stated),nt,-14,-1,-16,37,nt,nt
COc1cccc(CNC(=O)CCCn2nc(C)c3c(C)n(-c4ccc(C)cc4)nc3c2=O)c1OC,-2,-50,-6,-28,14,nt,nt
O=C(O)c1ccc([N+](=O)[O-])c2c1C(=O)c1ccccc1C2=O,nt,13,-2,1,101*,69*,104*
C/C(=N\Nc1nnc2c3ccccc3n(C)c2n1)c1ccc(C)o1,-9,0,3,-13,93*,96*,17*
CC(=O)Nc1ccc(NC(=O)C(C)OC(=O)C(C)SCC(=O)Nc2ccc(C)cc2)cc1 (configuration not stated),nt,-1,-2,11,82*,75*,3
O=c1ccnc(Sc2ncccc2[N+](=O)[O-])[nH]1,-13,-30,-2,-1,92*,49,47*
CC1(C(=O)NS(=O)(=O)Cc2ccccc2)CCN1C(=O)Cc1cc(F)ccc1F (configuration not stated),nt,nt,-8,nt,nt,nt,nt
O=C(CCNS(=O)(=O)c1cccc2nsnc12)N1CCN(c2ccccn2)CC1,1,-20,nt,-18,127*,48,23*
O=C(NC1CC1)c1ccc(-c2nc3ccccc3s2)s1,-2,21,2,-15,113*,84*,12
CCN1CCc2c(OCc3ccc(C(=O)OC)o3)cccc2C1=O,-14,-16,-1,-17,17,nt,nt
Cc1c(C(=O)Nc2nccs2)oc2c(Cl)cccc12,nt,-4,-4,-16,77*,67*,14
COc1cccc(NC(=O)Nc2ccc3c(c2)N(C)C(=O)CS3)c1,7,3,-5,13,82*,28,11
Cc1ccc(C)c(N2CCN(S(=O)(=O)c3ccc4c(c3)CC(C)N4C(=O)C3CC3)CC2)c1 (configuration not stated),-1,-1,0,-15,2,nt,nt
CC(C)C1CC(N(C)C)=CC(=S)N1 (configuration not stated),nt,nt,-8,nt,nt,nt,nt
O=C(NCCCCC(NC(=O)c1ccc([N+](=O)[O-])cc1)C(=O)O)c1ccc([N+](=O)[O-])cc1 (configuration not stated),-5,-12,-4,-12,137*,37,58*
SMILES,GPR7 antagonist,OX1R antag-1,GalR3 antag,CHO parental Ca,OX1R antag-2,OX1R HTRF conf,CHO-K1 HTRF cnt
O=C(NC1CCCCC1)C(c1ccc2ncccc2c1)N(Cc1cccs1)C(=O)c1cccs1 (configuration not stated),-5,-28,-9,-1,26,nt,nt
COc1ccc(Cn2c(=N)c(C(=O)NC3CCCCC3)cc3c(=O)n4ccccc4nc32)cc1,23,-32,-8,-7,22,nt,nt
CN(C)S(=O)(=O)c1ccc(C(=O)OCC(=O)Nc2ccccc2OC(F)F)cc1,-6,-2,-4,-5,5,nt,nt
Cc1noc(C)c1S(=O)(=O)Nc1ccc(O)c2c(=O)cc(-c3ccccc3Cl)oc12,nt,25,-2,-7,85*,93*,1
COC(=O)N[C@H]1CC=C[C@@H]1Cc1cccc(Oc2ccccc2)c1,nt,nt,-8,nt,nt,nt,nt
Cc1ccc2nc(SCC(=O)c3ccc(O)cc3O)[nH]c2c1,8,3,9,3,81*,79*,-5
O=Nc1ccc(O)c2ncccc12,-11,0,1,-7,105*,45,39*
Cc1ccsc1C(=O)OCC(=O)Nc1nnc(-c2ccccc2)o1,nt,-11,-1,-19,78*,38,-7
COc1ccc(/C(C#N)=C/c2ccccn2)cc1,7,-69,1,-20,10,nt,nt
COc1ccc(-c2nc(CSCC(=O)NCc3ccc4c(c3)OCO4)c(C)o2)cc1OC,3,-17,nt,-14,35,nt,nt
CC(NC(=O)c1ccc(N(C)C)c([N+](=O)[O-])c1)c1ccc(-n2ccnc2)cc1 (configuration not stated),-4,-16,0,-18,29,nt,nt
CCCN(CCC)Cc1cc(=O)oc2ccccc12,nt,nt,-6,nt,nt,nt,nt
O=[N+]([O-])c1cc(S(=O)(=O)NCc2ccco2)ccc1NN=Cc1ccccn1,nt,nt,-7,nt,nt,nt,nt
COc1ccc(C2CCN(Cc3cccnc3)CC2O)cc1 (configuration not stated),-14,-16,-3,-5,96*,16,3
O=C(NCCCN1CCCC1)c1ccc2c(c1)N(Cc1ccccc1)CCS2,5,-20,-9,-14,26,nt,nt
COC(=O)[C@@]1(Cc2ccc(F)cc2)[C@H]2c3cc(C(=O)N(C)C)n(CCCNc4ncc(C(F)(F)F)cc4Cl)c3C[C@H]2CN1C(=O)c1ccccc1,nt,nt,-6,nt,nt,nt,nt
N#C/C(=C/c1ccc(Br)o1)C(N)=O,-5,-11,-3,-12,79*,44,12
Cc1[nH]c2ccccc2c1/C=N/Nc1nncn1N,-7,21,-3,-4,139*,17,10
CC(=O)NC1=C(NC2CCS(=O)(=O)C2)C(=O)c2ccccc2C1=O (configuration not stated),-4,-4,1,-7,141*,69*,94*
Cc1ccc2c(c1)c1nc3ccccc3nc1n2C,-20,10,-10,-17,94*,91*,5
COc1ccc(N2CCN(C(=O)CCS(=O)(=O)c3cccc4nsnc34)CC2)cc1,-2,-16,-7,-12,90*,37,48*
O=c1cc(-c2ccccc2)oc2cc(O)ccc12,nt,nt,-8,nt,nt,nt,nt
O=S1(=O)N=C(N(CCO)/N=C/c2ccc(Cl)cc2)c2ccccc21,-5,5,-10,-9,10,nt,nt
N#Cc1cc(NCC2CCCO2)c([N+](=O)[O-])cc1C#N (configuration not stated),-5,-16,1,-1,126*,51,71*
C[C@H](NC(CCc1ccccc1)C(=O)O)C(=O)N1CCC[C@H]1C(=O)O (some centres not stated),nt,-14,nt,-6,15,nt,nt
